How the values were obtained:
Assay type in all cases: ADME
[1] = Half life in rat liver microsome; details: liver microsomes
Summary of the method: (§1)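 Stability on incubation with rat or human liver microsomes, expressed as half-life.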

[2] = Half life in human liver microsome; details: liver microsomes; summary of the method: as §1
Cytochrome P450 2D6 = Cytochrome P450 2D6 (Homo sapiens, UniProt P10635); assay: Inhibition of CYP2D6
Cytochrome P450 2C9 = Cytochrome P450 2C9 (Homo sapiens, UniProt P11712); assay: Inhibition of CYP2C9
Cytochrome P450 3A4 = Cytochrome P450 3A4 (Homo sapiens, UniProt P08684); assay: Inhibition of CYP3A4
Cytochrome P450 3A4, sequence (P08684 whole entry): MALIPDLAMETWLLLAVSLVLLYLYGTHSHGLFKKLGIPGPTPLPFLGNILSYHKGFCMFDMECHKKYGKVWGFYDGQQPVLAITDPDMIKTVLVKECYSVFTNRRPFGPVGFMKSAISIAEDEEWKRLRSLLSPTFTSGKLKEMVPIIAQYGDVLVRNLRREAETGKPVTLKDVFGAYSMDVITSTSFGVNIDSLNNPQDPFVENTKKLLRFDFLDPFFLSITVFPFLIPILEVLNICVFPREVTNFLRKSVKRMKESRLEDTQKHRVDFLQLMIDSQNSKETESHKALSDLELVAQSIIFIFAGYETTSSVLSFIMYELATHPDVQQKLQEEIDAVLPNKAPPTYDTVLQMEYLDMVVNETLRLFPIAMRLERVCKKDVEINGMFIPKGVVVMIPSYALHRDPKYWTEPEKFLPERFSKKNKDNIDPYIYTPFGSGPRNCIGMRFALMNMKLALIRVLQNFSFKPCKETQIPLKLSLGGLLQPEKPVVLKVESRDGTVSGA

Cytochrome P450 2C9, sequence (P11712 whole entry): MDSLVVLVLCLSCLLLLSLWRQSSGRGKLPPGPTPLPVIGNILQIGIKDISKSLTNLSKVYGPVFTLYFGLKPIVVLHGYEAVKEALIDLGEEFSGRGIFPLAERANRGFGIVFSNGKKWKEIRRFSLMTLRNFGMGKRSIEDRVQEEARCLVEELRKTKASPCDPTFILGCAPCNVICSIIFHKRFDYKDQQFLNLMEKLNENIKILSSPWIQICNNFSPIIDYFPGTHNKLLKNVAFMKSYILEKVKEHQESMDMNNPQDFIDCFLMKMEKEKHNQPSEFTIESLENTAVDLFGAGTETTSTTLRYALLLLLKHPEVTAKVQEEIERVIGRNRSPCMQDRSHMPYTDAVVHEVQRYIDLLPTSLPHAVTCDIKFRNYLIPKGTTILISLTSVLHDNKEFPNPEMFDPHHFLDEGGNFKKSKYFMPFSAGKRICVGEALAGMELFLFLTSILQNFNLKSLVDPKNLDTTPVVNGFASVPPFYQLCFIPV
Cytochrome P450 2D6, sequence (P10635 whole entry): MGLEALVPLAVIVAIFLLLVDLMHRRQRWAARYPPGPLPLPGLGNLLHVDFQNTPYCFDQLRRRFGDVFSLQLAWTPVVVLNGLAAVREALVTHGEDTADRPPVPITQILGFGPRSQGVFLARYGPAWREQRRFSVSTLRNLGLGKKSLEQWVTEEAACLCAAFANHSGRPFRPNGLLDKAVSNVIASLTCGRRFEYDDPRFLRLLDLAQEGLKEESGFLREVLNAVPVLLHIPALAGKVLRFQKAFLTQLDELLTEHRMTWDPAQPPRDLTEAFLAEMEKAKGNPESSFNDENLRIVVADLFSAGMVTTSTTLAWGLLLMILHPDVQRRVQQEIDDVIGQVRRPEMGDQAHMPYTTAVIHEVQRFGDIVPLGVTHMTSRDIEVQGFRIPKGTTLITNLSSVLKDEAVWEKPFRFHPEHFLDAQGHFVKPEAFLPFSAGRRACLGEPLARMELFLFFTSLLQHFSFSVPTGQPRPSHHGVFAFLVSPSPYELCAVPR

| half-life [1] | half-life [2] | IC50 (Cytochrome P450 2D6) | IC50 (Cytochrome P450 2C9) | IC50 (Cytochrome P450 3A4) | SMILES |
| --- | --- | --- | --- | --- | --- |
| > 3 h | > 3 h | – | – | – | COc1cccc(CN(C)C(=O)N2CC(N)C(c3ccc(Cl)cc3Cl)C2)c1 (racemic) |
| > 3 h | > 3 h | – | – | – | NC1CN(c2nccc(-c3ccsc3)n2)CC1c1ccc(Cl)cc1Cl (racemic) |
| > 3 h | > 3 h | – | – | – | NC1CN(c2ccnc(-c3ccsc3)n2)CC1c1ccc(Cl)cc1Cl (racemic) |
| > 3 h | > 3 h | – | – | – | NC1CN(c2cc(-c3ccsc3)ncn2)CC1c1ccc(Cl)cc1Cl (racemic) |
| > 3 h | > 3 h | – | – | – | CC(=O)N1CC(N)C(c2ccc(Cl)cc2Cl)C1 (racemic) |
| > 3 h | > 3 h | – | – | – | CCNC(=O)N1CC(N)C(c2ccc(Cl)cc2Cl)C1 (racemic) |

More lines, now with the values behind:

| SMILES | half-life [1] | half-life [2] | IC50 (Cytochrome P450 2D6) | IC50 (Cytochrome P450 2C9) | IC50 (Cytochrome P450 3A4) |
| --- | --- | --- | --- | --- | --- |
| NC1CN(C(=O)NCc2cccc(F)c2)CC1c1ccc(Cl)cc1Cl (racemic) | > 3 h | > 3 h | – | – | – |
| NC1CN(c2cc(-c3ccsc3)ncn2)CC1c1cc(F)c(F)cc1Cl (racemic) | > 3 h | > 3 h | – | – | – |
| NC1CN(c2cc(-c3ccsc3)ncn2)CC1c1ccc(F)cc1Cl (racemic) | > 3 h | > 3 h | – | – | – |
| CCOC(=O)N1CC(N)C(c2ccc(Cl)cc2Cl)C1 (racemic) | > 3 h | > 3 h | – | – | – |
| Cc1cccc(COC(=O)N2CC(N)C(c3ccc(Cl)cc3Cl)C2)n1 (racemic) | > 3 h | > 3 h | – | – | – |
| NC1CN(c2nccc(-c3ccccc3)n2)CC1c1ccc(Cl)cc1Cl (racemic) | > 3 h | > 3 h | – | – | – |
| NC1CN(c2cc(-c3ccsc3)ncn2)CC1c1cc(F)c(F)cc1F (racemic) | > 3 h | > 3 h | 0.098 µM | > 10 µM | > 10 µM |
| CCN(C)C(=O)N1CC(N)C(c2ccc(Cl)cc2Cl)C1 (racemic) | > 3 h | > 3 h | – | – | – |
| NC1CN(c2ccccc2)CC1c1ccc(Cl)cc1Cl (racemic) | > 3 h | > 3 h | – | – | – |

From ChEMBL document CHEMBL1139138, “Pyrrolidine-constrained phenethylamines: The design of potent, selective, and pharmacologically efficacious dipeptidyl peptidase IV (DPP4) inhibitors from a lead-like screening hit” (Bioorg Med Chem Lett, 2007)
